Results: paper PMC10730135 (Human Vaccines & Immunotherapeutics, 2023)
Entries after “also recorded” stand apart in the source; their conditions may differ.

What was measured:
[1] = system: CD8+T cells; assay: IFN-γ ELISA of DC/CD8+T cell co-culture supernatant; format: cell-based, human; details: for IFN-γ content in culture medium (ELISA): 12th day of co-cultivation of DCs and CD8+T cells, compared with NP-CTL; for capacity of induced CTLs to produce IFN-γ: ELISA and ELISPOT taken together, compared to other peptides of CT23
[2] = system: HLA-A2 molecules on T2 cell surface; assay: T2 cell binding assay; set-up: species or system human; details: in words
In short: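 T2 cells (1 × 10^6/mL) incubated 18 h at 37°C, 5% CO2 with 50 µg/mL peptide in RPMI-1640 plus 3 µg/mL human β2-microglobulin; no-peptide blank included. Washed three times in PBS, stained 30 min with FITC anti-HLA-A2, MFI read by flow cytometry. FI = (MFI peptide − MFI blank)/MFI blank. Classes: FI >1.0 high, 0.5–1.0 medium, <0.5 low.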

[3] = system: OVCAR-3 (HLA-A *0201+, CT23+); assay: Cytotoxicity assay; format: cell-based, human; details: LDH release, effector:target 50:1, 4 h; mean±standard deviation; SD
In short: (§1)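 Effectors: CD8+ T cells from HLA-A2+ donor PBMCs, co-cultured 10:1 with peptide- or protein-loaded DCs. rhIL-2 20 ng/mL from day 2; restimulated days 7 and 12; collected day 15. Targets grown in RPMI-1640/10% FBS. After 4 h, supernatant incubated with LDH substrate 30 min at RT in the dark, then stopped and read at OD490. Killing % = (experimental − effector and target spontaneous release)/(target maximum − target spontaneous release).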

[4] = system: U87 (HLA-A *0201+,CT23+); assay: Cytotoxicity assay; format: cell-based, human; details: LDH release, effector:target 50:1, 4 h; mean±standard deviation; SD
In short: as §1

[5] = system: SKOV3 (HLA-A *0201−, CT23+); assay: Cytotoxicity assay; format: cell-based, human; details: LDH release, effector:target 50:1, 4 h
In short: as §1

[6] = system: T2 cells without loading peptides; assay: Cytotoxicity assay; format: cell-based, human; details: LDH release, effector:target 50:1, 4 h
In short: as §1

[7] = system: T2 cells loaded with peptide P7; assay: Cytotoxicity assay; format: cell-based, human; details: LDH release, effector:target 50:1, 4 h; mean±standard deviation; SD
In short: as §1

[8] = system: CTLs; assay: IFN-γ ELISPOT of peptide-induced CTLs; format: cell-based, human; details: CTLs 1 × 10^5 cells/well, 20 hours; compared to NP-CTL
In short: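 CTLs from HLA-A2+ donor CD8+ T cells stimulated with DCs loaded with peptide (50 μg/mL) or recombinant protein (100 μg/mL). Ratio 10:1, rhIL-2 20 ng/mL, restimulation days 7 and 12, harvested day 15. Added to anti-IFN-γ-coated wells with PHA positive and background control wells; 20 h at 37°C, 5% CO2. Biotinylated antibody, streptavidin–enzyme conjugate and substrate added; spots counted by analyzer.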

| Sequence | IFN-γ content in culture medium (ELISA) [1] | capacity of induced CTLs to produce IFN-γ [1] | binding affinity to HLA-A2 molecules (class by FI) [2] | also measured |
| --- | --- | --- | --- | --- |
| ALLTPTWKA [P1] | statistical significance compared with NP-CTL | stronger capacity to produce IFN-γ | higher binding affinity |  |
| ALLVLCYSI [P7] | highest IFN-γ secretion | stronger capacity to produce IFN-γ | higher binding affinity; also recorded: highest binding affinity | killing rate of peptide-induced CTLs on OVCAR-3 [3]: 31.81 ± 9.82%; killing rate of peptide-induced CTLs on U87 [4]: 31.42 ± 0.85%; killing effect of peptide-induced CTLs on HLA-A*0201 negative SKOV3 tumor cells [5]: no killing effect; also recorded: did not exhibit any killing effect; killing effect of P7-induced CTLs on T2 cells without loaded peptide P7 [6]: did not exhibit any significant killing effect; also recorded: no killing effect; killing rate of P7-induced CTLs on T2 cells loaded with peptide P7 [7]: 64.95 ± 6.09%; number of IFN-γ-positive cells (ELISPOT) [8]: significant statistical difference |
| LLASQSLSI [P6] | statistical significance compared with NP-CTL | stronger capacity to produce IFN-γ | higher binding affinity |  |
| MIMENIQEL [P5] |  |  | higher binding affinity |  |
| QLPHTEALL [P4] | statistical significance compared with NP-CTL | stronger capacity to produce IFN-γ | higher binding affinity |  |
| RLSNNVEEL [P2] |  |  | higher binding affinity |  |
| VLCSQPVSI [P3] |  |  | moderate |  |
